Columns and labels:
Homo sapiens [1] = species on record: Homo sapiens; test: Selectivity for 5HT1A over adrenergic alpha-1 receptor
Summary of the method: (§1)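 Selectivity is the ratio of Ki at 5-HT1A, D1 or D2 to Ki at α1. Ki values are means (±SD) of three separate experiments.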

[2] = biological target: T1, 5-hydroxytryptamine receptor 1A (Homo sapiens, UniProt P08908); test: Binding affinity to 5HT1A
T1 sequence (P08908 whole entry): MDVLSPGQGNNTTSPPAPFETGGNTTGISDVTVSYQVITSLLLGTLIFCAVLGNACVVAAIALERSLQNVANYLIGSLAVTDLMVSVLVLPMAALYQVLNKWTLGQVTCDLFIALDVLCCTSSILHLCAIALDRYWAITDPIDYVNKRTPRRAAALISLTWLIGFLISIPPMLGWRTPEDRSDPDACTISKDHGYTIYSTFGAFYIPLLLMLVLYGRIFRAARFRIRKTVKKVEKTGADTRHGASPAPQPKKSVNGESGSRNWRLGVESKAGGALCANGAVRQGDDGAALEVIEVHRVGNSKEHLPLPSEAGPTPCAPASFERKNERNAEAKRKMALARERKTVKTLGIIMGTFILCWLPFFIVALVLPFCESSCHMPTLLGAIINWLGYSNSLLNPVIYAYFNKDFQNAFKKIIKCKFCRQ

[3] = biological target: T2, Adrenergic receptor alpha-1 (Homo sapiens, UniProt P35348+P25100+P35368); test: Binding affinity to adrenergic alpha-1 receptor; type: protein assay
T2 sequence (P35348 whole entry): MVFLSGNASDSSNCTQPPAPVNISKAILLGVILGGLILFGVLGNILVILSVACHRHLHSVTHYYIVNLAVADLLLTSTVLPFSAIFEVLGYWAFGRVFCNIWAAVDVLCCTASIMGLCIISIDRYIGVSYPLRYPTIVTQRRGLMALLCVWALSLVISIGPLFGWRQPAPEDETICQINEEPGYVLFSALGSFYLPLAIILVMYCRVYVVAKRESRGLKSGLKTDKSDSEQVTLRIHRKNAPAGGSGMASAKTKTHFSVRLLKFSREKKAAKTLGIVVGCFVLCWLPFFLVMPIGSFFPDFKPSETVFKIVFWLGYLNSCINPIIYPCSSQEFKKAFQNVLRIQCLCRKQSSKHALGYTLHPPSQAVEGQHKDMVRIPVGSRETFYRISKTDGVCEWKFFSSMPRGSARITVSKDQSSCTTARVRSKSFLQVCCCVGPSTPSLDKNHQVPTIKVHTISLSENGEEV
T2 sequence (P25100 whole entry): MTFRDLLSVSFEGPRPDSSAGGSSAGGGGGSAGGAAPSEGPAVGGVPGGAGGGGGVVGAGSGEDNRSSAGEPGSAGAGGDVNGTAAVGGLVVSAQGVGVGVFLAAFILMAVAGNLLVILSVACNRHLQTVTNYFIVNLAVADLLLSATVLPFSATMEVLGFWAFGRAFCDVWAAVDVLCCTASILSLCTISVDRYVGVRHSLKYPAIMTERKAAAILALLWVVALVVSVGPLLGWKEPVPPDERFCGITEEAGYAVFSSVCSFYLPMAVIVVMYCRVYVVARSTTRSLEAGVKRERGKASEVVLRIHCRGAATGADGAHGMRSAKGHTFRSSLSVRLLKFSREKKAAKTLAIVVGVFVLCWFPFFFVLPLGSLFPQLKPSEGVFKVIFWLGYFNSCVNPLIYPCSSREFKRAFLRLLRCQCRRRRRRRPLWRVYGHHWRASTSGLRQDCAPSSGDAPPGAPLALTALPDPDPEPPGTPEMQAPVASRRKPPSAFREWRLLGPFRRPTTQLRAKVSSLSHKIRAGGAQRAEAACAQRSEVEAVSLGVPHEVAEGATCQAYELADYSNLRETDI
T2 sequence (P35368 whole entry): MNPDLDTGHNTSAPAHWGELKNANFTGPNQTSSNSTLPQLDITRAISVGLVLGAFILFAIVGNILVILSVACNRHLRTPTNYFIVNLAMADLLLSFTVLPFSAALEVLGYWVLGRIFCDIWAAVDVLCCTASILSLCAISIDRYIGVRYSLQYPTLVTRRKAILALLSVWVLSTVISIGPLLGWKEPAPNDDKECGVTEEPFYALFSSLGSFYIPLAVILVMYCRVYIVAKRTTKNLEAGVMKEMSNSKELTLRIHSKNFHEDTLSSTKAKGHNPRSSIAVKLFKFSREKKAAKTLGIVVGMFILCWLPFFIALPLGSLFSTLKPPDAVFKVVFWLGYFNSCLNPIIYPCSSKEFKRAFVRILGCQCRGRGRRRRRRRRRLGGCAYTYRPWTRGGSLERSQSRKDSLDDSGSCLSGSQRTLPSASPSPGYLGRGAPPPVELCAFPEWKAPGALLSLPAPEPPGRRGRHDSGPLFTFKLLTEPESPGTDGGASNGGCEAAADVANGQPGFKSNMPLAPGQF

D(1A) dopamine receptor = D(1A) dopamine receptor (Homo sapiens, UniProt P21728); test: Binding affinity to dopamine D1 receptor
Sequence of D(1A) dopamine receptor (P21728 whole entry): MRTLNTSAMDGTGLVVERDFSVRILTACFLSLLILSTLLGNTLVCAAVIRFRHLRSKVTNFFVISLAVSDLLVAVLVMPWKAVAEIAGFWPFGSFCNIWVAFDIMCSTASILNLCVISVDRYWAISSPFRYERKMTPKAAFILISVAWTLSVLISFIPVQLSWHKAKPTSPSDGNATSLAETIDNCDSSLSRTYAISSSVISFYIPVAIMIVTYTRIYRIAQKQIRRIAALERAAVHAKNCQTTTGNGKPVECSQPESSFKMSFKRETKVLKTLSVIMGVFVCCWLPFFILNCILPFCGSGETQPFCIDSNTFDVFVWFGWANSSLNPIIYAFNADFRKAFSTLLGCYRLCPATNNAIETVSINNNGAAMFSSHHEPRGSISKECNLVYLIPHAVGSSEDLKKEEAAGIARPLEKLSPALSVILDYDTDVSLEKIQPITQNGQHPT

[4] = Selectivity for dopamine D2 over adrenergic alpha-1 receptor; summary of the method: as §1
Homo sapiens [5] = species on record: Homo sapiens; test: Selectivity for dopamine D1 over adrenergic alpha-1 receptor; summary of the method: as §1
D(2) dopamine receptor = D(2) dopamine receptor (Homo sapiens, UniProt P14416); test: Binding affinity to dopamine D2 receptor
Sequence of D(2) dopamine receptor (P14416 whole entry): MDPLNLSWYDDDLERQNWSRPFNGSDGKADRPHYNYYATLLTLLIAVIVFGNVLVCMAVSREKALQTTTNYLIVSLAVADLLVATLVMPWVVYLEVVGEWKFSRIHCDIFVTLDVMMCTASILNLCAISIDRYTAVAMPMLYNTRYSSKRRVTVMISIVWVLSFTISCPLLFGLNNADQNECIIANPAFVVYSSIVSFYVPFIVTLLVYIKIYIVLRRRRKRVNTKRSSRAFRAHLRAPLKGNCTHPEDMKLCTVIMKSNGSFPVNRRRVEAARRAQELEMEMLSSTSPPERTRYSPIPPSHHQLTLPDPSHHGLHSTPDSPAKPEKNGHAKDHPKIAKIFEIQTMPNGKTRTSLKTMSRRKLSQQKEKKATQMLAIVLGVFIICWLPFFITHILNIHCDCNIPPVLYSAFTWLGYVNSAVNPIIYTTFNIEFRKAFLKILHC

Row | Ratio Ki (Homo sapiens [1]) | Ki [2] [nM] | Ki [3] [nM] | Ki (D(1A) dopamine receptor) [nM] | Ratio Ki [4] | Ratio Ki (Homo sapiens [5]) | Ki (D(2) dopamine receptor) [nM] | Compound
1 | 97 | 157 | 1.63 |  |  |  |  | COc1ccccc1-c1cc2c(=O)n(CCN3CCN(c4ccccc4OC)CC3)c(=O)[nH]c2[nH]1
2 | 61 | 122 | 1.99 |  |  |  |  | COc1ccccc1N1CCN(CCn2c(=O)[nH]c3[nH]c(-c4ccccc4)cc3c2=O)CC1
3 | 327 | 1540 | 4.71 | 516 | 29 | 110 | 137 | O=c1[nH]c2[nH]c(-c3ccccc3)cc2c(=O)n1CCN1CCN(c2ccccc2Cl)CC1
4 | 310 | 1030 | 3.32 | 8550 | 109 | > 2500 | 363 | COc1ccccc1-c1cc2c(=O)n(CCN3CCN(c4ccccc4Cl)CC3)c(=O)[nH]c2[nH]1
5 | 8.8 | 19.1 | 2.18 |  |  |  |  | COc1ccccc1N1CCN(CCn2c(=O)[nH]c3[nH]c(-c4ccccc4Cl)cc3c2=O)CC1

The remaining lines, values behind:

Row | Compound | Ratio Ki (Homo sapiens [1]) | Ki [2] [nM] | Ki [3] [nM] | Ki (D(1A) dopamine receptor) [nM] | Ratio Ki [4] | Ratio Ki (Homo sapiens [5]) | Ki (D(2) dopamine receptor) [nM]
6 | Cc1ccccc1-c1cc2c(=O)n(CCN3CCN(c4ccccc4Cl)CC3)c(=O)[nH]c2[nH]1 | 518 | 1450 | 2.8 | 1040 | 224 | 371 | 627
7 | COc1ccc(-c2cc3c(=O)n(CCN4CCN(c5ccccc5OC)CC4)c(=O)[nH]c3[nH]2)cc1 | 21 | 113 | 5.47 |  |  |  | 
8 | COc1ccccc1N1CCN(CCn2c(=O)[nH]c3[nH]c(-c4ccc(C)cc4)cc3c2=O)CC1 | 67 | 333 | 4.97 |  |  |  | 
9 | O=c1[nH]c2[nH]c(-c3ccccc3Cl)cc2c(=O)n1CCN1CCN(c2ccccc2Cl)CC1 | 10 | 64.9 | 6.28 | 567 | 57 | 90 | 356
10 | COc1ccccc1N1CCN(CCn2c(=O)[nH]c3[nH]c(-c4ccc(Cl)cc4)cc3c2=O)CC1 | 98 | 401 | 4.08 |  |  |  | 
11 | COc1ccccc1N1CCN(CCn2c(=O)[nH]c3[nH]c(-c4ccccc4C)cc3c2=O)CC1 | 248 | 295 | 1.19 |  |  |  | 
